Where a name gives a salt, the structure may show the parent alone.
Tests used:
HeLa = assay: Cytotoxicity against human HeLa cells after 72 hrs by MTT assay; assay type: functional, cell-based
Method in brief: (§1)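 Human tumour cells plated 24 h ahead, then exposed continuously to a range of compound concentrations for 72 h. Viability read by MTT. Adriamycin served as positive control. IC50 is the concentration giving 50% inhibition of control growth. Three independent experiments, each in triplicate.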

A549 = assay: Cytotoxicity against human A549 cells after 72 hrs by MTT assay; assay type: functional, cell-based; settings: A549, 72 h
Method in brief: (§2)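 Human tumour cells plated 24 h ahead, then exposed continuously to a range of compound concentrations for 72 h. Viability read by MTT. Adriamycin served as positive control. Three independent experiments, each in triplicate.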

K562 = assay: Cytotoxicity against human K562 cells after 72 hrs by MTT assay; assay type: functional, cell-based; settings: K562, 72 h; method in brief: as §2
Bel-7402 = assay: Cytotoxicity against human Bel7402 cells after 72 hrs by MTT assay; assay type: functional, cell-based; settings: Bel-7402, 72 h; method in brief: as §1
[1] = biological target: Hepatocyte growth factor receptor (Homo sapiens) (UniProt P08581); assay: Inhibition of c-Met (unknown origin) at 10 uM after 60 mins by ELISA relative to control
Sequence of Hepatocyte growth factor receptor (Homo sapiens) (P08581 whole entry): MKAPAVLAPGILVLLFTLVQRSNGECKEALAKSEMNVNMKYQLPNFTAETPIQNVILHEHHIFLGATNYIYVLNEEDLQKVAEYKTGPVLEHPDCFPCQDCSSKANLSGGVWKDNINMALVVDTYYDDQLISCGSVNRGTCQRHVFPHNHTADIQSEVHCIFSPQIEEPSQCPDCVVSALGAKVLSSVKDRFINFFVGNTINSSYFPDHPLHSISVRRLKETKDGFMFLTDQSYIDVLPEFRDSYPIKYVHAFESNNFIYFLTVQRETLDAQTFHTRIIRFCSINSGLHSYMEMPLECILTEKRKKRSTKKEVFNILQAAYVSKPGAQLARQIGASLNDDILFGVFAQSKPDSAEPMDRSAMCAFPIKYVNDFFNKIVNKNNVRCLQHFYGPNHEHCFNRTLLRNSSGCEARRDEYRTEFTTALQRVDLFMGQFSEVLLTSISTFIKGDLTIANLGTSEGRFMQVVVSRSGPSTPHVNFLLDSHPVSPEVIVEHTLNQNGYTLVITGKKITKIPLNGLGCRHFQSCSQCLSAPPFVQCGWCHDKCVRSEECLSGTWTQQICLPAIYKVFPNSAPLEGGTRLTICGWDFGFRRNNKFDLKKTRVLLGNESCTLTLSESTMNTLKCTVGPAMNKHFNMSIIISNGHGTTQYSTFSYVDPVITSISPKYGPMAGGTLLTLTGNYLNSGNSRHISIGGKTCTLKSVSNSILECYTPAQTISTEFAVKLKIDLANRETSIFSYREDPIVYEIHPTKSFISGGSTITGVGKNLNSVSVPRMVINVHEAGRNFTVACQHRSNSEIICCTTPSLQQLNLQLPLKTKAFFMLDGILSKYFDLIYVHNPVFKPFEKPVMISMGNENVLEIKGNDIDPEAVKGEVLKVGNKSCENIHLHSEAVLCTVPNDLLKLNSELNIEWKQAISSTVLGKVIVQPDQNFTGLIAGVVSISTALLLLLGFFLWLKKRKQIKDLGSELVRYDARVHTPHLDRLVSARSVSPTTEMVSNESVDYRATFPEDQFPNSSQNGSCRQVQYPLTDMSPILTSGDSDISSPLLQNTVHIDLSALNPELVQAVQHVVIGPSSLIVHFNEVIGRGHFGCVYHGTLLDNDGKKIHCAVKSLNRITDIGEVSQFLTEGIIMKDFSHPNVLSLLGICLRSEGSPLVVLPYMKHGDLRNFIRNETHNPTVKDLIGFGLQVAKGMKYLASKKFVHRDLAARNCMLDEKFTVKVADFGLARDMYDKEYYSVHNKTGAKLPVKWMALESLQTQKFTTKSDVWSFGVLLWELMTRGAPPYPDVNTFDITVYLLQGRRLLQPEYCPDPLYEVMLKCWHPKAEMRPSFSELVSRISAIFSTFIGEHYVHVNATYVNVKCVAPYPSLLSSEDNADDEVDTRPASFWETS
Method in brief: (§3)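 ELISA tyrosine kinase assay. Compounds added in DMSO (1% v/v), which was also the negative control; SU11274 (1 μM) was the positive control. Reaction run 60 min at 37 °C. pTyr detected by PY99 plus HRP anti-mouse IgG (30 min, 37 °C), developed with OPD/H2O2, read at 490 nm. Percent inhibition calculated.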

[2] = biological target: Hepatocyte growth factor receptor (Homo sapiens) (UniProt P08581); assay: Inhibition of c-Met (unknown origin) at 1 uM after 60 mins by ELISA relative to control; method in brief: as §3

Q: With `CCCC[C@H](CC)C[C@]1(CC)C=C(CC)/C(=C/C(=O)OC)O1` as the compound, how does the IC50 (HeLa) read?
A: 4.2 µM

Q: What about the IC50 (A549) of the same compound?
A: > 100 µM

Q: What about the IC50 (K562) of the same compound?
A: 5.3 µM

Q: What about the IC50 (Bel-7402) of the same compound?
A: > 100 µM

Q: What does the source list for `CC/C=C/[C@H](CC)C[C@]1(CC)C=C(CC)/C(=C/C(=O)OC)O1`?
A: IC50 (HeLa): 2.6 µM; IC50 (A549): > 100 µM; IC50 (K562): 0.8 µM; IC50 (Bel-7402): > 100 µM

Q: How did the IC50 (HeLa) turn out when `COc1cccc2c1C(=O)c1c(O)c3c(c(O)c1C2=O)C[C@@](O)(C(=O)CO)C[C@@H]3O[C@H]1C[C@H](N)[C@H](O)[C@H](C)O1` [DOXORUBICIN HYDROCHLORIDE] was run?
A: 0.6 µM

Q: For `CCCCC(C)Cc1cc(CC)c(CC(=O)O)o1` (configuration not stated) [PLAKORSIN D], which IC50 (HeLa) is on record?
A: > 100 µM

Q: What about the IC50 (A549) of the same compound?
A: > 100 µM

Q: What about the IC50 (K562) of the same compound?
A: > 100 µM

Q: What about the IC50 (Bel-7402) of the same compound?
A: > 100 µM

Q: `CCCCC(C)C[C@]1(CC)O[C@H]1[C@]1(CC)C=CC(=O)O1` (some centres not stated) [PLAKORTOXIDE A] was tested. Which IC50 (HeLa) did it give?
A: 31.5 µM

Q: And the IC50 (A549)?
A: > 100 µM

Q: What about the IC50 (K562) of the same compound?
A: > 50 µM

Q: What about the IC50 (Bel-7402) of the same compound?
A: > 100 µM

Q: What does the source list for `CCCCC(CC)C[C@]1(CC)O[C@H]1[C@]1(CC)C=CC(=O)O1` (some centres not stated) [PLAKORTOXIDE B]?
A: IC50 (HeLa): > 50 µM; IC50 (A549): > 100 µM; IC50 (K562): > 100 µM; IC50 (Bel-7402): > 100 µM

Q: How did the IC50 (HeLa) turn out when `CCCCC(C)C/C(=C\[C@@]1(CC)OC(=O)C[C@@H]1O)CC` (some centres not stated) [SIMPLEXOLIDE B] was run?
A: 4.7 µM

Q: And the IC50 (A549)?
A: > 100 µM

Q: What about the IC50 (K562) of the same compound?
A: 2.2 µM

Q: What about the IC50 (Bel-7402) of the same compound?
A: > 100 µM

Q: How did the IC50 (HeLa) turn out when `CCCCC(C)C/C(=C/[C@@]1(CC)OC(=O)C[C@@H]1O)CC` (some centres not stated) [SIMPLEXOLIDE E] was run?
A: 31.2 µM

Q: And the IC50 (A549)?
A: > 100 µM

Q: And the IC50 (K562)?
A: 49.2 µM

Q: What about the IC50 (Bel-7402) of the same compound?
A: > 100 µM

Q: Which results are given for `CC/C=C/[C@H]1C[C@](O)(CC)[C@@H]([C@]2(CC)OC(=O)C[C@@H]2O)[C@@H]1C` [SIMPLEXTONE C]?
A: IC50 (HeLa): 29 µM; inhibition [1]: 57.4%; inhibition [2]: 34.3%; IC50 (A549): 40.4 µM; IC50 (K562): 19.4 µM; IC50 (Bel-7402): > 100 µM

Q: What does the source list for `CCC[C@@H]1[C@@H](C)C[C@](O)(CC)[C@H]1[C@]1(CC)OC(=O)C[C@@H]1O` [SIMPLEXTONE D]?
A: IC50 (HeLa): > 50 µM; IC50 (A549): > 100 µM; IC50 (K562): > 100 µM; IC50 (Bel-7402): > 100 µM

Q: How did the IC50 (HeLa) turn out when `CCCCC(C)CC(O)(/C=C(/CC)[C@@H](O)CC(=O)OC)CC` (some centres not stated) [WOODYLIDE A] was run?
A: 15.5 µM

Q: What about the IC50 (A549) of the same compound?
A: 29.3 µM

Q: And the IC50 (K562)?
A: 23.8 µM

Q: And the IC50 (Bel-7402)?
A: > 100 µM

Q: For `CCCCC(CC)CC(O)(/C=C(/CC)[C@@H](O)CC(=O)OC)CC` (some centres not stated) [WOODYLIDE B], which IC50 (HeLa) is on record?
A: 15.9 µM

Q: And the IC50 (A549)?
A: 23.6 µM

Q: What about the IC50 (K562) of the same compound?
A: 20 µM

Q: And the IC50 (Bel-7402)?
A: > 100 µM
